Laboratory results taken from ChEMBL document CHEMBL4387722.

What was measured:
[1] = molecular target: T1, Phosphotyrosine protein phosphatase (Mycobacterium tuberculosis, UniProt A0A045ISB3); assay: Inhibition of Mycobacterium tuberculosis His-tagged PtpB expressed in Escherichia coli Rosetta 2 (DE3) using pNPP as substrate after 30 mins by spectrophotometric method
T1 sequence (A0A045ISB3 whole entry): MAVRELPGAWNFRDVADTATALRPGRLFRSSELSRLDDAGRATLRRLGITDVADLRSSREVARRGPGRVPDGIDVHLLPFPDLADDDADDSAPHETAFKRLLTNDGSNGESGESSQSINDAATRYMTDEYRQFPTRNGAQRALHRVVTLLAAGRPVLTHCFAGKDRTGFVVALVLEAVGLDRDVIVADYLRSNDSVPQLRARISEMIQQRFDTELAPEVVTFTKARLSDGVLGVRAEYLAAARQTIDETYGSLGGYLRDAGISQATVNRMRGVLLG

[2] = molecular target: T2, Tyrosine-protein phosphatase non-receptor type 1 (Homo sapiens, UniProt P18031); assay: Inhibition of human PTPN1 expressed in Escherichia coli Rosetta 2 (DE3) using pNPP as substrate after 45 mins by spectrophotometric method
T2 sequence (P18031 whole entry): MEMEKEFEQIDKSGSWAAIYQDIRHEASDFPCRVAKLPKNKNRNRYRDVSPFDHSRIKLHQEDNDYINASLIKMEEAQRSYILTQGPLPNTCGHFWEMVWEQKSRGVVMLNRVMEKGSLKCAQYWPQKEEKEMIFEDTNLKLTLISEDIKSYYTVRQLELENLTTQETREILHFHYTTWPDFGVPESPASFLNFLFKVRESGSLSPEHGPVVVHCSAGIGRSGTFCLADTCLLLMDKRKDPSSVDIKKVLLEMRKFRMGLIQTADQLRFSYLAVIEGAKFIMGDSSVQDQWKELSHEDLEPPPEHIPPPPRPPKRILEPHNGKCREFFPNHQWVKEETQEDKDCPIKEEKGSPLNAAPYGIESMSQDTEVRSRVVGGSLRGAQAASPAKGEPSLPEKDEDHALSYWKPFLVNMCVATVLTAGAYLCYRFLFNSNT

[3] = molecular target: T3, Tyrosine-protein phosphatase non-receptor type 2 (Homo sapiens, UniProt P17706); assay: Inhibition of human PTPN2 expressed in Escherichia coli Rosetta 2 (DE3) using pNPP as substrate after 45 mins by spectrophotometric method
T3 sequence (P17706 whole entry): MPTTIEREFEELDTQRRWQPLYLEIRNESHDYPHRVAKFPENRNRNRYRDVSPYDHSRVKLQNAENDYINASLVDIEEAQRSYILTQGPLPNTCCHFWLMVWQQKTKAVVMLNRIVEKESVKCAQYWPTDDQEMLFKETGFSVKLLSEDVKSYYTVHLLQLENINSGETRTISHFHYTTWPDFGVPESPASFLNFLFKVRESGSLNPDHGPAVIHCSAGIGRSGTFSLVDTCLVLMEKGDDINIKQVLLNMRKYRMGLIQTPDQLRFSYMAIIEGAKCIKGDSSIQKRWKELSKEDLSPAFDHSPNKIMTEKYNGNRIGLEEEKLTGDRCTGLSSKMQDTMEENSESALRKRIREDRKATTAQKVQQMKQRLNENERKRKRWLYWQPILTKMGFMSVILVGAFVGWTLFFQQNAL

[4] = molecular target: T4, Tyrosine-protein phosphatase non-receptor type 5 (Homo sapiens, UniProt P54829); assay: Inhibition of human PTPN5 expressed in Escherichia coli Rosetta 2 (DE3) using pNPP as substrate after 45 mins by spectrophotometric method
T4 sequence (P54829 whole entry): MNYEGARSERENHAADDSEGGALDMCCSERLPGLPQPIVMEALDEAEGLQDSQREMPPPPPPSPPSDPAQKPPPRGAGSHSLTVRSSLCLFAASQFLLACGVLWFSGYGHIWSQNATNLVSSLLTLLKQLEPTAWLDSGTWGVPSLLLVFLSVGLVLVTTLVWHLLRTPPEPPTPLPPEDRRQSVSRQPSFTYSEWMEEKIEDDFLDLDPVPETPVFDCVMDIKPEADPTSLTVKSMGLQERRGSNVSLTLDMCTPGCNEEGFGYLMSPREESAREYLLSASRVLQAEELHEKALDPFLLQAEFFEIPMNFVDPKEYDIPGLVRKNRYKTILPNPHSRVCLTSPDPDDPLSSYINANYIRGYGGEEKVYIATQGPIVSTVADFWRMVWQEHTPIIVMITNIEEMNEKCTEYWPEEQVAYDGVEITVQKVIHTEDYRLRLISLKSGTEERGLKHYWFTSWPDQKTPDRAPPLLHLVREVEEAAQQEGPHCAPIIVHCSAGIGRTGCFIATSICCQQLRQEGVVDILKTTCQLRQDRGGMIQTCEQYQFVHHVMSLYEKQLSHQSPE

[5] = system: Mycobacterium tuberculosis; assay: Antitubercular activity against Mycobacterium tuberculosis H37Rv after 5 days at 200 uM relative to control; type: functional; conditions: 120 h
Method in brief: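 M. tuberculosis grown in liquid culture with compound at a fixed 200 μM for 5 days. Growth inhibition expressed as percent of control.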

[6] = system: Mycobacterium tuberculosis; assay: Antitubercular activity against Mycobacterium tuberculosis H37Rv after 5 days; type: functional, organism-based; conditions: 120 h
E. coli GroEL/ES = E. coli GroEL/ES (Escherichia coli, UniProt P0A6F5); assay: Inhibition of Escherichia coli GroEL expressed in Escherichia coliDH5alpha/Escherichia coli GroES expressed in Escherichia coli BL21 (DE3) assessed as reduction in GroEL/GroES-mediated denatured pig heart mitochondrial MDH refolding by measuring MDH enzyme activity using sodium mesoxalate as substrate after 20 to 40 mins by spectrometric analysis
E. coli GroEL/ES, sequence (P0A6F5 whole entry, looked up): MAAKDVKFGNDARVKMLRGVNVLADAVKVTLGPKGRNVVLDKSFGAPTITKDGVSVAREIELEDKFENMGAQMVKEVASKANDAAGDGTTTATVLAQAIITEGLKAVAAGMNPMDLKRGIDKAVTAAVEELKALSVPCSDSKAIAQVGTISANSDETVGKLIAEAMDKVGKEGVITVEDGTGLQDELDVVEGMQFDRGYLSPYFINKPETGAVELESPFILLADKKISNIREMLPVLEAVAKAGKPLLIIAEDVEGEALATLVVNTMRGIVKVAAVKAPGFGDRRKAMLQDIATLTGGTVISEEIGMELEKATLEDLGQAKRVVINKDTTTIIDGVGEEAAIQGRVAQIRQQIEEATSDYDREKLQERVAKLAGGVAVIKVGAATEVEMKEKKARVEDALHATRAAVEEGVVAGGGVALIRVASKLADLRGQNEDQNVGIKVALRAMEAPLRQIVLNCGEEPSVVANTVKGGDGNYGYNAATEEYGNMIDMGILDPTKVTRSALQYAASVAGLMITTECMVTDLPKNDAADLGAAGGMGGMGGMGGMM

HSP60/HSP10 = HSP60/HSP10 (Homo sapiens, UniProt P10809); assay: Inhibition of human HSP60 expressed in Escherichia coli Rosetta 2(DE3)/human HSP10 expressed in Escherichia coli Rosetta 2(DE3) pLysS cells assessed as reduction in HSP60/HSP10-mediated denatured pig heart mitochondrial MDH refolding by measuring MDH enzyme activity using sodium mesoxalate as substrate after 40 to 60 mins by spectrometric analysis
HSP60/HSP10, sequence (P10809 whole entry): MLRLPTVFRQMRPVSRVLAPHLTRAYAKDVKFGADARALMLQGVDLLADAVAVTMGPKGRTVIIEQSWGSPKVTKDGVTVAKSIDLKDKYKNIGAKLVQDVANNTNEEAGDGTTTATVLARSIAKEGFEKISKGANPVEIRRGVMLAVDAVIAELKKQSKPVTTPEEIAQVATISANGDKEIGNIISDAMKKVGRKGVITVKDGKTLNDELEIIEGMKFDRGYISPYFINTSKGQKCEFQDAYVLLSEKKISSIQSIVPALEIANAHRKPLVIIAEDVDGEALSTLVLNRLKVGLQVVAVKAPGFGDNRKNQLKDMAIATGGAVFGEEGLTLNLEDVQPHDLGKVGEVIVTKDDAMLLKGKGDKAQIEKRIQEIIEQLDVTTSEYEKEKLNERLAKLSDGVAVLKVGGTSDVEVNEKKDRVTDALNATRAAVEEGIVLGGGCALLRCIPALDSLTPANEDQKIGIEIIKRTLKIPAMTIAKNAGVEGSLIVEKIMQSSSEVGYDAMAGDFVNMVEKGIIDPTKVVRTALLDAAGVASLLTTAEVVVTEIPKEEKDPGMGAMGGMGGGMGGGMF
HSP60/HSP10, sequence (P61604 whole entry, further chain): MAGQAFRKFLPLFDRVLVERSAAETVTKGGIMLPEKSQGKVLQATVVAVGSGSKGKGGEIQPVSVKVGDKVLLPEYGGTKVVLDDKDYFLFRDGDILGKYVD

[7] = Selectivity index, ratio of IC50 for human PTPN1 to IC50 for Mycobacterium tuberculosis PtpB
[8] = Selectivity ratio of IC50 for inhibition of human HSP60 expressed in Escherichia coli Rosetta 2(DE3)/human HSP10 expressed in Rosetta 2(DE3) pLysS cells to IC50 for inhibition of Escherichia coli GroEL expressed in Escherichia coli DH5alpha/Escherichia coli GroES expressed in Escherichia coli BL21 (DE3)
Method in brief: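 Ratio of IC50s from two analogous chaperonin-mediated refolding assays: human HSP60/10 and E. coli GroEL/ES each refold denatured malate dehydrogenase (dMDH). Refolding is followed through the recovered MDH enzymatic activity in a coupled read-out. IC50s come from dose-response testing. GroEL subunits are at 700 nM in the GroEL/ES assay.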

Row | Structure (SMILES) | IC50 [1] | IC50 [2] | IC50 [3] | IC50 [4] | inhibition at 200 µM [5] | EC50 [6] | IC50 (E. coli GroEL/ES) | IC50 (HSP60/HSP10) | Ratio IC50 [7] | Ratio IC50 [8]
1 | O=S(=O)(Nc1ccc(-c2nc3cc(NS(=O)(=O)c4ccc(O)cc4)ccc3o2)cc1)c1ccc(O)cc1 | 12 µM | 27 µM | 75 µM | 35 µM | 66% | 94 µM | 0.23 µM | 14 µM | 2.3 | 61
2 | O=S(=O)(Nc1ccc(-c2nc3cc(NS(=O)(=O)c4ccc(F)cc4)ccc3o2)cc1)c1ccc(F)cc1 | 18 µM | 27 µM | 28 µM | 23 µM | 48% | 66 µM | 3.3 µM | 67 µM | 1.3 | 20
3 | CS(=O)(=O)Nc1ccc(-c2nc3cc(NS(=O)(=O)c4ccc(Cl)s4)ccc3o2)cc1 | 37 µM | 52 µM | 95 µM | 52 µM | 74% | 66 µM | 14 µM | 43 µM | 1.4 | 3.1
4 | O=S(=O)(Nc1ccc(-c2nc3cc(NS(=O)(=O)c4cccc(O)c4)ccc3o2)cc1)c1cccc(O)c1 | 1.5 µM | 38 µM | 84 µM | 47 µM | 80% | 84 µM | 0.97 µM | 17 µM | 25 | 18
5 | O=S(=O)(Nc1ccc(-c2nc3cc(NS(=O)(=O)c4ccccc4F)ccc3o2)cc1)c1ccccc1F | 16 µM | 36 µM | 31 µM | 26 µM | 54% | 45 µM | 20 µM | 57 µM | 1.6 | 2.9
6 | O=S(=O)(Nc1ccc(-c2nc3cc(NS(=O)(=O)c4cccs4)ccc3o2)cc1)c1cccs1 | 12 µM | 31 µM | 41 µM | 33 µM | 59% | 34 µM | 5.5 µM | 40 µM | 2.6 | 7.3
7 | O=S(=O)(Nc1ccc2oc(-c3ccc(NS(=O)(=O)c4cccc5nonc45)cc3)nc2c1)c1ccc(Cl)s1 | 5.9 µM | 15 µM | 28 µM | 24 µM | 46% | 58 µM | 9.3 µM | 13 µM | 2.5 | 1.4
8 | O=S(=O)(Nc1ccc2oc(-c3ccc(NS(=O)(=O)c4ccc(Cl)s4)cc3)nc2c1)c1cccs1 | 5.1 µM | 13 µM | 31 µM | 23 µM | 52% | 36 µM | 4 µM | 9.1 µM | 2.5 | 2.3
9 | O=S(=O)(Nc1ccc(-c2nc3cc(NS(=O)(=O)c4ccccc4)ccc3o2)cc1)c1ccccc1 | 18 µM | 24 µM | 29 to 31 µM | 23 µM | 76% | 28 µM | 4 µM | 80 µM | 1.3 | 20
